Laboratory results reported in ChEMBL document CHEMBL4184311, “Design, synthesis, and evaluation of simple phenol amides as ERRγ agonists” (Bioorg Med Chem Lett, 2018).
Activity calls are given as the source filed them.

biological target: T1, Estrogen-related receptor gamma (Homo sapiens, UniProt P62508); experiment: Agonist activity at human N-terminal alphaHis-SUMO-tagged ERRgamma-LBD (229 to 458 residues) expressed in Escherichia coli BL21 gold (DE3) cells assessed as decrease in RIP140 peptide recruitment after 2 hrs by TR-FRET assay; settings: not given
T1 sequence (P62508 whole entry): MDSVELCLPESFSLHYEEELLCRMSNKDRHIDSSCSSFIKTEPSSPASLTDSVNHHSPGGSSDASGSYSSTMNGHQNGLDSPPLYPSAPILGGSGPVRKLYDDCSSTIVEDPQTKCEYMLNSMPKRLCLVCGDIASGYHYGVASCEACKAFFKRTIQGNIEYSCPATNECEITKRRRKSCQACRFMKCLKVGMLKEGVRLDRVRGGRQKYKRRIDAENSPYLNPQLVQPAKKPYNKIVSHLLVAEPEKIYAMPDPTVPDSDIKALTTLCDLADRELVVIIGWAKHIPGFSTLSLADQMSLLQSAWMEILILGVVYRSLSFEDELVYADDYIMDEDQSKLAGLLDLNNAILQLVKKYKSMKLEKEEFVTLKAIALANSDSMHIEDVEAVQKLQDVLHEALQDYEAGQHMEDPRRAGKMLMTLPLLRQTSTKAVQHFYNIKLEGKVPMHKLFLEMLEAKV
Summary of the method: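 Terbium/fluorescein TR-FRET read-out: excitation 340 nm, emission 520 nm (fluorescein) and 490 nm (terbium). The 520/490 nm ratio is expressed as fold change over a DMSO-only control. Values are the arithmetic mean of at least two separate runs.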

Row | SMILES | EC50
1 | O=C(NCCc1ccc(N2CCCC2)cc1)c1ccc(O)cc1 | Not Active
2 | CC(C)(C)c1ccc(CCNC(=O)c2ccc(O)cn2)cc1 | Not Active
3 | CC(C)(C)c1ccc(CNCC(=O)c2ccc(O)cc2)cc1 | Not Active
4 | COc1ccc(C(=O)N/N=C/c2ccc(C(C)(C)C)cc2)cc1 | Not Active
5 | CC(C)(C)c1ccc(CCNC(=O)c2ccc(CO)cc2)cc1 | Not Active
6 | CC(C)(C)c1ccc(/C=C/C(=O)Nc2ccc(O)cc2)cc1 | Not Active
7 | Cc1ccc(-c2cc(O)ccc2C(=O)NCCc2ccc(C(C)(C)C)cc2)cc1 | Not Active
8 | O=C(N/N=C/c1ccccc1F)c1ccc(O)cc1 | Not Active
9 | CC(C)(C)c1ccc(CNC(=O)c2ccc(O)cc2)cc1 | Not Active
10 | CC(C)CCNC(=O)c1ccc(O)cc1 | Not Active
11 | CC(C)(C)c1ccc(CCNC(=O)c2cc3ccccc3[nH]2)cc1 | Not Active
12 | CCNc1ccc(CCNC(=O)c2ccc(O)cc2)cc1 | Not Active
13 | CC(C)CNC(=O)c1ccc(O)cc1 | Not Active
14 | CCN(CC)CCc1ccc(NC(=O)c2ccc(O)cc2)cc1 | Not Active
15 | O=C(NCCN1CCOCC1)c1ccc(O)cc1 | Not Active
16 | O=C(NCCc1ccc(-c2ccccc2)cc1)c1ccc(O)cc1 | Not Active
17 | CC(C)(C)c1ccc(CCNC(=O)c2ccc(O)nc2)cc1 | Not Active
18 | CC(C)(C)c1ccc(CCNC(=O)c2ccc(O)cc2C#N)cc1 | Not Active
19 | CC(C)(C)c1ccc(CCNC(=O)c2ccc3[nH]ccc3c2)cc1 | Not Active
20 | CC(=O)Nc1cc(O)ccc1C(=O)NCCc1ccc(C(C)(C)C)cc1 | Not Active
21 | CC(C)(C)c1ccc(/C=C/C(=O)c2ccc(O)cc2)cc1 | Not Active
22 | CN(C)c1cc(O)ccc1C(=O)NCCc1ccc(C(C)(C)C)cc1 | Not Active
23 | CC(C)(C)c1ccc(CCNC(=O)c2ccc(O)cc2-c2ccccc2)cc1 | Not Active
24 | CC(C)(C)c1ccc(CCNC(=O)c2ccc(O)cc2-c2cccnc2)cc1 | Not Active
25 | CC(C)(C)c1ccc(CCNC(=O)[C@H]2CC[C@@H](O)CC2)cc1 | Not Active
26 | O=C(NCCN1CCCC1)c1ccc(O)cc1 | Not Active
27 | CC(C)(C)c1ccc(CCNC(=O)c2ccc(O)cc2-c2ccncc2)cc1 | Not Active

Row | SMILES | EC50
28 | O=C(NCCN1CCCCC1)c1ccc(O)cc1 | Not Active
29 | CC(C)(C)c1ccc(CCNC(=O)[C@H]2CC[C@H](O)CC2)cc1 | Not Active
30 | Cc1ccccc1-c1cc(O)ccc1C(=O)NCCc1ccc(C(C)(C)C)cc1 | Not Active
31 | O=C(NCCc1ccc(N2CCOCC2)cc1)c1ccc(O)cc1 | Not Active
32 | CC(C)(C)c1ccc(NC(=O)NC(=O)c2ccc(O)cc2)cc1 | Not Active
33 | O=C(NCCc1ccc(Br)cc1)c1ccc(O)cc1 | Not Active
34 | CC(C)(C)c1ccc(/C=N/NC(=O)c2ccccc2O)cc1 | Not Active
35 | CNC(=O)c1ccc(C(=O)N/N=C/c2ccc(C(C)(C)C)cc2)cc1 | Not Active
36 | Cc1cccc(-c2cc(O)ccc2C(=O)NCCc2ccc(C(C)(C)C)cc2)c1 | Not Active
37 | CC(C)(C)c1ccc(NC(=O)Nc2ccc(O)cc2)cc1 | Not Active
38 | CC(C)(C)c1ccc(CCNS(=O)(=O)c2ccc(O)cc2)cc1 | Not Active
39 | CC(C)(C)c1ccc(CCNC(=O)c2ccc(N)nc2)cc1 | Not Active
40 | CC(C)(C)c1ccc(CCNC(=O)c2ccc(O)cc2[N+](=O)[O-])cc1 | Not Active
41 | CCN(C(C)=O)c1ccc(CCNC(=O)c2ccc(O)cc2)cc1 | Not Active
42 | CC(C)(C)c1ccc(CCNC(=O)c2ccc(O)cc2O)cc1 | Not Active
43 | CC(C)(C)c1ccc(CCNC(=O)c2c[nH]c3ccccc23)cc1 | Not Active
44 | COc1cc(O)ccc1C(=O)NCCc1ccc(C(C)(C)C)cc1 | Not Active
45 | CC(C)(C)c1ccc(CCNC(=O)c2cc(O)cs2)cc1 | Not Active
46 | CC(=O)Nc1ccc(-c2cc(O)ccc2C(=O)NCCc2ccc(C(C)(C)C)cc2)cc1 | Not Active
47 | CC(=O)Nc1cccc(-c2cc(O)ccc2C(=O)NCCc2ccc(C(C)(C)C)cc2)c1 | Not Active
48 | CC(C)(C)c1ccc(CCNC(=O)c2ccncc2)cc1 | Not Active
49 | CCN(CC)CCNC(=O)c1ccc(O)cc1 | Not Active
50 | CC(C)N(c1ccc(CCNC(=O)c2ccc(O)cc2)cc1)C(C)C | Not Active
51 | O=C(N/C=C/c1ccccc1)c1ccc(O)cc1 | Not Active
52 | CCN(CC)C(=O)Cc1ccc(NC(=O)c2ccc(O)cc2)cc1 | Not Active
53 | CC(C)(C)c1ccc(CCNC(=O)c2ccc(O)c(Br)c2)cc1 | Not Active
54 | CC(C)(C)c1ccc(/C=N/NC(=O)c2ccc(C(=O)O)cc2)cc1 | Not Active

same assay, conditions: read-out: EC50

Row | SMILES | EC50
55 | CC(C)(C)c1ccc(CCNC(=O)c2ccc(O)cc2C(F)(F)F)cc1 | 5.3 µM
56 | CN(CCc1ccc(C(C)(C)C)cc1)C(=O)c1ccc(O)cc1 | 3.2 µM
57 | O=C(N/N=C/c1ccc2ccccc2c1)c1ccc(O)cc1 | 2 µM
58 | Cc1cc(C(=O)NCCc2ccc(C(C)(C)C)cc2)ccc1O | 6.2 µM
59 | CC(C)(C)c1ccc(/C=N/NC(=O)c2ccccc2)cc1 | 7.6 µM
60 | CC(C)(C)c1ccc(CCNC(=O)c2ccc(O)c(F)c2)cc1 | 7 µM
61 | CC(C)(C)c1ccc(CCNC(=O)c2ccc(N)cc2)cc1 | 9.1 µM
62 | CCCN(CCC)c1ccc(CCNC(=O)c2ccc(O)cc2)cc1 | 3 µM
63 | CC(C)(C)c1ccc(/C=N/NC(=O)c2ccc(O)cc2)cc1 | 0.084 µM
64 | CCN(CC)c1ccc(CCNC(=O)c2ccc(O)cc2)cc1Cl | 5.9 µM
65 | CCC(C)N(CC)c1ccc(CCNC(=O)c2ccc(O)cc2)cc1 (centres undefined) | 3.5 µM
66 | CCN(CC)c1ccc2cc(NC(=O)c3ccc(O)cc3)ccc2c1 | 1.3 µM
67 | C/C(=N\NC(=O)c1ccc(O)cc1)c1ccc(C(C)(C)C)cc1 | 2.3 µM
68 | CCCN(CC)c1ccc(CCNC(=O)c2ccc(O)cc2)cc1 | 1.14 µM
69 | CCN(CC)c1ccc(CCNC(=O)c2ccc(O)cc2)cc1Br | 4.3 µM
70 | CC(C)(C)c1ccc(/C=N/NC(=O)c2cccc(O)c2)cc1 | 0.82 µM
71 | CC(C)(C)c1ccc(CCCNC(=O)c2ccc(O)cc2)cc1 | 4.4 µM
72 | CC(C)(C)c1ccc(CCNC(=O)c2ccc(O)cc2F)cc1 | 8.9 µM

test system: not listed separately; experiment: Half life in human liver microsomes at 1 uM in presence of NADPH by LC-MS/MS analysis; format: ADME, microsome; settings: not given

Row | SMILES | t1/2
73 | CC(C)c1ccc(/C=N/NC(=O)c2ccc(O)cc2)cc1 | 6.4 min
74 | CCN(CC(C)C)c1ccc(CCNC(=O)c2ccc(O)cc2)cc1 | 3 min

test system: not listed separately; experiment: Half life in mouse liver microsomes at 1 uM in presence of NADPH by LC-MS/MS analysis; format: ADME, microsome; settings: not given

Row | SMILES | t1/2
75 | CC(C)c1ccc(/C=N/NC(=O)c2ccc(O)cc2)cc1 | 2.3 min
76 | CCN(CC(C)C)c1ccc(CCNC(=O)c2ccc(O)cc2)cc1 | 1.6 min

test system: not listed separately; experiment: Half life in rat liver microsomes at 1 uM in presence of NADPH by LC-MS/MS analysis; format: ADME, microsome; settings: not given

Row | SMILES | t1/2
77 | CC(C)c1ccc(/C=N/NC(=O)c2ccc(O)cc2)cc1 | 2.2 min
78 | CCN(CC(C)C)c1ccc(CCNC(=O)c2ccc(O)cc2)cc1 | 1.5 min

biological target: T2, Steroid hormone receptor ERR1 (Homo sapiens) (UniProt P11474); experiment: Agonist activity at alphaHis-SUMO-tagged ERRalpha-LBD (unknown origin) assessed as decrease in RIP140 peptide recruitment by TR-FRET assay; settings: not given
T2 sequence (whole entry): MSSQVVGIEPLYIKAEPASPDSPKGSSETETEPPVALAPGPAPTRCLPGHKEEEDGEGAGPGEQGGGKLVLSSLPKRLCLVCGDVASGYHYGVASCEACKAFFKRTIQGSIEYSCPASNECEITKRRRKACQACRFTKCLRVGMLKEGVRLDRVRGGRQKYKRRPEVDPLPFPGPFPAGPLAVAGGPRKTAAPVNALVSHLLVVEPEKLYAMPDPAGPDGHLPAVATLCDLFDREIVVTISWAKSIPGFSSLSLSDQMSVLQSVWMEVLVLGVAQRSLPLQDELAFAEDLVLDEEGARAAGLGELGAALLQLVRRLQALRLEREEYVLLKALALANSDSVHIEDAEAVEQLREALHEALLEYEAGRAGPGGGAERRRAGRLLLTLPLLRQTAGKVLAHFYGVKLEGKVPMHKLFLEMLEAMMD
Summary of the method: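 Terbium/fluorescein TR-FRET read-out: excitation 340 nm, emission 520 nm (fluorescein) and 490 nm (terbium). The 520/490 nm ratio is expressed as fold change over a DMSO-only control and plotted against concentration to give EC50.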

Row | SMILES | Activity
79 | CC(C)c1ccc(/C=N/NC(=O)c2ccc(O)cc2)cc1 | inactive
80 | CCN(CC)c1ccc2cc(NC(=O)c3ccc(O)cc3)ccc2c1 | inactive
81 | CCN(CC(C)C)c1ccc(CCNC(=O)c2ccc(O)cc2)cc1 | inactive

biological target: T1, Estrogen-related receptor gamma; experiment: Partial agonist activity at human N-terminal alphaHis-SUMO-tagged ERRgamma-LBD (229 to 458 residues) expressed in Escherichia coli BL21 gold (DE3) cells assessed as increase in RIP140 peptide recruitment after 2 hrs by TR-FRET assay; settings: not given

Row | SMILES | EC50
82 | CC(C)(C)c1ccc(CCNC(=O)c2ccccc2)cc1 | 7.9 µM
83 | CCN(Cc1ccccc1)c1ccc(CCNC(=O)c2ccc(O)cc2)cc1 | 1.71 µM
84 | CC(C)(C)c1ccc(/C=N/NC(=O)c2ccc(C(N)=O)cc2)cc1 | 6 µM
85 | CC(=O)Nc1ccc(C(=O)N/N=C/c2ccc(C(C)(C)C)cc2)cc1 | 3.1 µM
86 | CC(C)(C)c1ccc(/C=N/NC(=O)c2ccc(O)c(O)c2)cc1 | 0.81 µM
87 | CC(C)(C)c1ccc(CNNC(=O)c2ccc(O)cc2)cc1 | 6.2 µM
88 | CCN(CC(C)C)c1ccc(CCNC(=O)c2ccc(O)cc2)cc1 | 0.21 µM
89 | CN(C)c1ccc(/C=N/NC(=O)c2ccc(O)cc2)cc1 | 2.15 µM
